This passage reports inhibition results from PubChem BioAssay AID651572 (The Scripps Research Institute Molecular Screening Center, 2012).

SMILES strings stand for the structures. About 950 (0.26%) of roughly 360,000 compounds were called active. The sample holds actives, similar compounds and a random draw of the others, so the mix is not that of the screen. A number with no mark means an inactive call.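 Rule for the calls: active = inhibition above a per-plate limit, mean inhibition of low control wells plus 3 SD (cut at about 25% in these data); inactive = the rest.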

Sequence of ADP-ribosylation factor GTPase-activating protein 1 (Rattus norvegicus) (Q62848 1-136 limits assumed): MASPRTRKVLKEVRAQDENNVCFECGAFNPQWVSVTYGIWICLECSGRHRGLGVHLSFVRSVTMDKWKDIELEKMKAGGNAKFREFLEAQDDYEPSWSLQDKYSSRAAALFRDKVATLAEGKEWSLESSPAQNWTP

This test has as its target ADP-ribosylation factor GTPase-activating protein 1 (Rattus norvegicus) (UniProt Q62848). As to the kind of experiment: inhibitors of rat ARFGAP1 GAP activity, primary screen, biochemical, fluorescence polarization, GDP tracer (AID 651572).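 Note: 0% = DMSO wells with enzyme and 100% = wells lacking Arfgap1.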 The conditions noted are these: Arfgap1-stimulated ARF1 GTP hydrolysis, GDP FP detection; at 16.5 µM; stronger effect = higher value. In outline: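 Material: rat Arfgap1 catalytic domain, aa 1-136; also added: human ARF1(Δ1-17)-GTP substrate; compound dosing: one concentration, 16.5 µM, DMSO 1.26%; incubation: GTP hydrolysis reaction 2 h at 25 °C; measured by: Tracer-displacement fluorescence polarization with EDTA stop, 620/688 nm; evaluation: % inhibition from polarization; repeats: one replicate per compound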
A general note: Fluorescence polarisation rises when a labelled molecule tumbles more slowly, as on binding a larger partner.
For `COc1ccccc1Cc1c(-c2ccc(F)cc2)nc2ccc(C)cn12`, the inhibition (in general, the drop in the measured response relative to a control, in per cent) was 4.94%.

For `CC(C)[C@@H](C)/C=C/[C@@H](C)[C@H]1CC[C@@H]2[C@]1(C)CCC1[C@]23C=C[C@]2(C[C@@H](O)CC[C@]12C)N(c1ccc([N+](=O)[O-])cn1)O3` (stereo partly specified), the inhibition was 2.09%.

Take `CN(C)C(=O)N1CCN(C(=O)[C@@H](Cc2ccccc2)NC(=O)[C@H]2O[C@@H](n3ccc(N)nc3=O)[C@H](O)[C@@H]2O)CC1`: the inhibition is 5.01%.

Regarding `COc1ccccc1CCn1cnc(-c2ccccc2)c1C(C)C`, the inhibition was 2.03%.

In the case of `COc1cccc(CNC(=O)[C@H]2CCCN2C(=O)[C@H]2CCCN2C(=O)c2ccc(F)cc2)c1`, the inhibition is 2.29%.

For `N#Cc1cccc(C(=O)NCC2CCN(C(=O)C(=O)c3cc4ccccc4o3)CC2)c1`, the inhibition is 8.35%.

On to `Cc1ccc(C)c(CN2CCC(CNC(=O)C3CCCN(c4ncnc5c4nc4n5CCCCC4)C3)CC2)c1` (stereo unspecified), for which the inhibition was 1.05%.

Consider `C[C@@H](CN1C2=NC[C@@H](Cc3ccccc3)N2C[C@H]1Cc1ccc(O)cc1)NC(=O)CCC1CCCCC1`, for which the inhibition is 6.99%.

`Cc1cc(C)c2[nH]c(=O)c(C(c3nnnn3Cc3ccc4c(c3)OCO4)N3CCCC3)cc2c1` (stereo unspecified): the inhibition is 6.09%.

For the compound `O=C(Nc1ccccc1)c1cc2ccccc2[nH]1`, the inhibition is -4.92%.

For the compound `COC(=O)c1ccc(CN2C(=O)[C@]3(OCCC=C[C@H]3C)c3c(Br)cccc32)cc1`, the inhibition is 13.2%.

Take `Cn1c(=O)[nH]c(=O)c2c1nc(N1CCN(CCO)CC1)n2CCSc1nc2ccccc2s1`: the inhibition was 38.1% (active).

For `COc1ccc(C(CNC(=O)c2ccc(S(=O)(=O)Nc3ccccc3C)cc2)N2CCOCC2)cc1` (stereo unspecified), the inhibition was -2.87%.

On to `COC(=O)CSc1ncnc2c1cnn2-c1ccc(C)cc1C`, for which the inhibition was 8%.

On to `COc1ccc(C(CNC(=O)c2cccc(S(=O)(=O)Nc3ccccc3Cl)c2)N2CCOCC2)cc1` (stereo unspecified), for which the inhibition was 27% (active).

As for `O=C(N[C@H](C(=O)N1CCC[C@H]1C(=O)NCCc1ccccc1Cl)c1ccccc1)c1ccccc1`, the inhibition is 0.74%.

For the compound `CN(CC(=O)Nc1cccc(F)c1)C(=O)CC1CCCC1`, the inhibition was -2.56%.

Regarding `Cc1ccc2nc(N3C(=O)C(O)=C(C(=O)c4ccco4)C3c3cccc(O)c3)sc2c1` (stereo unspecified), the inhibition was 28.5% (active).

As for `COC(=O)Cc1nnn2c1[C@H](C)[C@H](c1ccccc1[N+](=O)[O-])OCC2`, the inhibition is 4.46%.

Regarding `Cc1ccc2nc(SCC(=O)N3CC(C)OC(C)C3)nc(=O)n2c1` (stereo unspecified), the inhibition was 83.6% (active).

As for `Nc1ncnc2c1ncn2[C@@H]1O[C@H](C(=O)N[C@@H](CCc2ccccc2)C(=O)N2CCCN(Cc3cccs3)CC2)[C@@H](O)[C@H]1O`, the inhibition was -6.61%.

For the compound `O=C(NCc1ccccc1)[C@@H]1CCCN1C(=O)[C@H]1CCCN1C(=O)c1cccc(Cl)c1`, the inhibition is 9.96%.

With `CCOC(=O)C1=C(C(=O)OCC)C2N(Cc3ccc(C#N)cc3)c3ccccc3[C@@]23C[C@@H](C(=O)OC)N(S(=O)(=O)c2ccc(F)cc2)C3=N1` (stereo partly specified), the inhibition is 6.03%.

Turning to `COC(=O)Cc1nnn2c1[C@H](C)[C@@H](OC)c1cc(Br)ccc1-2`, the inhibition was -3.05%.

In the case of `Cc1cc(NCCc2c[nH]c3ccccc23)ccc1Oc1cccnc1`, the inhibition is 4.98%.

Consider `N#Cc1ccc(OCCCN2CCC(C(O)(c3ccccc3)c3ccccc3)CC2)c(F)c1`, for which the inhibition is -2.6%.

Regarding `COc1ccc(-c2ccc3c(n2)CCCN3S(=O)(=O)c2ccc(C)cc2)cc1`, the inhibition is -4.31%.

On to `Cc1ccc2nc(SCC(=O)Nc3cccc4ccccc34)nc(=O)n2c1`, for which the inhibition is 8.63%.

Take `COC(=O)[C@]12C[C@H](CC(=O)NCc3cccc(C(F)(F)F)c3)C(=O)N(Cc3ccc4c(c3)OCO4)C1=C[C@H](COCc1ccccc1)O[C@@H]2C`: the inhibition is 5.08%.

For the compound `COCCCNc1ccn2nc(-c3ccc(CC(C)C)cc3)cc2n1`, the inhibition is 12.8%.

Take `O=C(NCc1ccc(F)cc1)C1CCC(CNc2c(N3CCOCC3)c(=O)c2=O)CC1` (stereo unspecified): the inhibition was 2.8%.

`Cc1ccccc1C(=O)N[C@H](C(=O)N1CCC[C@H]1C(=O)NCc1ccccc1)C(C)C`: the inhibition is -4.95%.

Consider `Nc1ccc(S(=O)(=O)Nc2nccc(/C=C/c3ccc(Br)s3)n2)cc1`, for which the inhibition is 33.6% (active).

In the case of `COc1ccccc1-c1ccc([C@@H]2C[C@H]3[C@H](CON3C)CN2S(=O)(=O)c2cc(Cl)cc(Cl)c2)cc1`, the inhibition is 5.63%.

Regarding `CC(=O)C1=C(C)N(Cc2ccccc2)C(=S)NC1c1cccc(Br)c1` (stereo unspecified), the inhibition was 20.9%.

Take `O=C(NCc1ccccc1)[C@H]1CCCN1C(=O)[C@@H]1CCCN1C(=O)c1ccc(Cl)cc1Cl`: the inhibition is 11.1%.

As for `COC(=O)c1c(-c2ccc(OC)cc2)c2c(c3c4cc(OC)ccc4n(S(=O)(=O)c4ccc(F)cc4)c13)C(=O)N(C)C2`, the inhibition is -3.49%.

As to `CCN(CC)c1ccc(NC(=O)CN2CCN(c3ccccn3)CC2)cc1`, the inhibition was 45.5% (active).

On to `COC(=O)C1=C(C)N(Cc2ccc(F)cc2)C(=S)NC1c1cccc(Cl)c1` (stereo unspecified), for which the inhibition was 0.22%.

As for `COc1ccc(NC(=O)c2cn(-c3ccccc3)nc2SC)cc1`, the inhibition is 25.1% (active).

Consider `COc1ccc(SSc2ccc(OC)cc2C(=O)O)c(C(=O)O)c1`, for which the inhibition is -0.05%.

For the compound `C=CCSc1nnc(N2C(=O)C(O)=C(C(=O)c3ccco3)C2c2ccc(F)cc2)s1` (stereo unspecified), the inhibition was -2.87%.

As for `COC(=O)C1=C(C)N(Cc2ccccc2C(F)(F)F)C(=NCc2ccc(C(F)(F)F)cc2)NC1c1ccc(F)cc1` (stereo unspecified), the inhibition was 16.5%.

Turning to `C[C@H](O)[C@@H]1CN2CCc3ccc(-c4ccc5c(c4)OCO5)cc3[C@@H]2C[C@@H]1N(C)C(=O)C1CCCCC1`, the inhibition is -7.53%.

With `CC(C)CNc1cccc2c1S(=O)(=O)N[C@H](CC(C)C)CO2`, the inhibition is 2.08%.

For `O=C(Nc1cccc(-c2nc3ccccc3[nH]2)c1)c1ccc(C(=O)Nc2cccc(-c3nc4ccccc4[nH]3)c2)cc1`, the inhibition is 47.5% (active).

As to `COC(=O)[C@]12C[C@H](CC(=O)NCCc3ccccc3OC)C(=O)N(Cc3ccccc3)C1=C[C@H](C(C)C)O[C@@H]2C1CC1`, the inhibition is -5.59%.

For the compound `O=C(O)Cn1cnc2c(NCc3ccccc3)ncnc21`, the inhibition was -10.7%.

As for `CCSc1ccccc1C(=O)NCc1ccc(OC)cc1`, the inhibition is -5.39%.

On to `CCc1ccc(C2=CC(=O)CC(C)(C)C2=O)cc1`, for which the inhibition is 5.54%.

For the compound `CCC(=O)Nc1ccc2c(c1)nc(CCN1CCN(c3ccccn3)CC1)n2C`, the inhibition was -11.6%.

Take `CCCN(CC(=O)Nc1ccccc1C)C(=O)c1ccc2[nH]c3c(c2c1)CC(C)CC3` (stereo unspecified): the inhibition was 11.3%.

Regarding `O=C(CCc1ccccc1)Nc1nn[nH]n1`, the inhibition was 11.2%.

With `CCOC(=O)N1CCN(C(=O)C[C@H]2C[C@@]3(C(=O)OC)C(=C[C@H](C4CCCC4)O[C@@H]3C)N(Cc3ccccc3)C2=O)CC1`, the inhibition was -0.91%.

As for `COc1ccc(-c2ccccc2C2Cc3nnccc3CN2C(=O)Nc2ccccc2)cc1` (stereo unspecified), the inhibition was 0.85%.

Consider `CCOC(=O)C1CCN(C(c2cc3cc(C)cc(C)c3[nH]c2=O)c2nnnn2C2CCCCC2)CC1` (stereo unspecified), for which the inhibition was 38.1% (active).

As to `C#CCN([C@@H](C)C(=O)OCC)S(=O)(=O)c1ccc(Br)cc1F`, the inhibition was -5.91%.

As to `CC(C)(C)n1nc(C2CC2)c(Br)c1NC(=O)c1ccccc1F`, the inhibition is -8.2%.

Turning to `Cc1nc(NC(=O)C(C)(C)C)sc1[N+](=O)[O-]`, the inhibition is -3.35%.

On to `Nc1[nH]c(C(=O)c2ccc(Br)cc2)c(-c2ccc3c(c2)OCO3)c1C(=O)NCCc1c[nH]c2ccccc12`, for which the inhibition was 15.2%.

In the case of `O=C(C(=O)N1CCC(CNC(=O)c2cccnc2Cl)CC1)c1cccs1`, the inhibition was 12.7%.

For the compound `Cc1cc2c(nc1C)CCCN2C`, the inhibition was -0.08%.

With `COc1ccc(NC(=O)CSc2nc(N)c(-c3ccccc3)c(=O)[nH]2)cc1`, the inhibition is 5.45%.

In the case of `CC(C)[C@H]1COCCS(=O)(=O)N1Cc1ccccc1-c1cccc2c1sc1ccccc12`, the inhibition is -9.36%.

Regarding `CC(C)c1ccc(/C=C/C(=O)NCCCN2CCOCC2)cc1`, the inhibition is -5.51%.

Regarding `CC(C)n1c(=O)[nH]c2cc(C(=O)Nc3ccccc3)ccc21`, the inhibition was 9.47%.

As to `COc1ccc(Cl)cc1NC(=O)Cn1nc(-c2ccc(C)cc2)n(C)c1=S`, the inhibition was 41.6% (active).

Take `CN(C)CCNC(=O)c1cccc(-c2cnc3c(NC=O)cc(-c4cccc(C(F)(F)F)c4)cn23)c1`: the inhibition is 5.54%.

As to `O=S1(=O)c2c(cccc2N2CCCCC2)O[C@H](COCc2ccccc2)CN1C1CC1`, the inhibition was 0.4%.

Regarding `COc1ccccc1OCC(=O)OCn1c(SC)nnc(C)c1=O`, the inhibition is 25.6% (active).

For the compound `C=CCN=C1NC(c2cccc(C(F)(F)F)c2)C(C(=O)OC)=C(C)N1C` (stereo unspecified), the inhibition was -13.8%.

In the case of `COc1ccc(C(O)c2nc(-c3ccc(OC)nc3)cs2)cc1` (stereo unspecified), the inhibition was 6.07%.

Turning to `CSc1ccc(Oc2cccc3c2S(=O)(=O)N([C@H](C)c2ccccc2)C[C@@H](COCc2ccccc2)O3)cc1C`, the inhibition is -6.49%.

As to `COc1cccc(CNC(=O)[C@H]2CCCN2C(=O)[C@H]2CCCN2C(=O)c2cc(F)cc(F)c2)c1`, the inhibition was 9.87%.

As to `COC(=O)C1=C(C)N(Cc2ccc(C(F)(F)F)cc2)C(=NCc2ccc(C(F)(F)F)cc2)NC1c1cccc(Cl)c1` (stereo unspecified), the inhibition was 9.23%.

For the compound `CCOc1ccccc1C(=O)N1CCC[C@@H]1C(=O)N1CCC[C@H]1C(=O)NCc1ccccc1`, the inhibition is 2.51%.
